Data as given in ChEMBL document CHEMBL1129062, “6- and 7-substituted 2-[2'-(dimethylamino)ethyl]-1,2-dihydro-3H-dibenz[de,h] isoquinoline-1,3-diones: synthesis, nucleophilic displacements, antitumor activity, and quantitative structure-activity relationships” (J Med Chem, 1996).
The source made the active and inactive calls. The calls are words filed in the database; no cut-off is given here.

How the values were obtained:
[1] = tested on: A549; assay: Tested against A549 lung carcinoma in the sulforhodamine B assay.; type: functional, cell-based; conditions: Homo sapiens
Procedure, shortened: (§1)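 Sulforhodamine B assay. Cells plated at 50 000/well; drug added on day 2 at 10^1–10^-5 μg/mL in half-log steps from DMSO stock diluted in PBS, final DMSO ≤0.1%. After 8-day exposure at 37 °C, cells fixed with TCA at 4 °C for 1 h and stained 30 min with 0.4% SRB. Dye solubilized in 10 mM Tris and OD read at 564 nm. Six wells per concentration; IC50 averaged.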

[2] = tested on: UACC-375; assay: Inhibitory activity against […] cell line; type: functional, cell-based; conditions: Homo sapiens
[3] = tested on: L1210; assay: Inhibitory activity against sensitive L1210 cell lines; type: functional, cell-based; conditions: Mus musculus
[4] = tested on: L1210; assay: Inhibitory activity against resistant murine leukemia L1210 cell lines.; type: functional, cell-based; conditions: Mus musculus
[5] = tested on: MCF7; assay: Tested against […] breast carcinoma (doxorubicin resistant) cell line in the sulforhodamine B assay.; type: functional, cell-based; conditions: Homo sapiens; procedure, shortened: as §1
[6] = tested on: MCF7; assay: Tested against […] breast carcinoma (mitoxantrone resistant)cell line in the sulforhodamine B assay.; type: functional, cell-based; conditions: Homo sapiens; procedure, shortened: as §1
[7] = tested on: OVCAR-3; assay: Inhibitory activity against OVCAR-3 cell line; type: functional, cell-based; conditions: Homo sapiens
[8] = species: Rattus norvegicus; assay: Cardiotoxicity by a neonatal rat heart myocyte assay; type: toxicity
Procedure, shortened: (§2)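 Neonatal rat heart myocytes exposed to drug for 1 h. Read-out is the ATP/protein ratio relative to untreated control myocytes. IC50 is the 1-h concentration that reduces this ratio to 50% of control.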

[9] = tested on: Tumor cell line; assay: An average for IC50 values in the two solid tumor cell lines.; type: functional, cell-based
[10] = tested on: WiDr; assay: Tested against WiDr colon (sensitive) in the sulforhodamine B assay.; type: functional, cell-based; conditions: Homo sapiens; procedure, shortened: as §1
[11] = tested on: WiDr; assay: Compound tested against WiDr colon carcinoma (resistant) in the sulforhodamine B assay.; type: functional, cell-based; conditions: Homo sapiens; procedure, shortened: as §1
[12] = Toxicity ratio determined by the quotient of IC50 values in the myocytes divided by the average value in the three tumor lines.; type: functional
Procedure, shortened: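 Ratio is the myocyte cardiotoxicity IC50 (1-h exposure, ATP/protein ratio versus untreated myocytes) divided by the mean IC50 in sensitive L1210 and the two human tumor lines, measured with continuous exposure.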

[13] = An average for IC50 values in the two solid tumor cell lines and sensitive L1210 leukemia cell line.; type: functional, cell-based
[14] = tested on: MCF7; assay: Tested against […] breast carcinoma (sensitive) cell line in the sulforhodamine B assay.; type: functional, cell-based; conditions: Homo sapiens; procedure, shortened: as §1
[15] = tested on: P388; assay: Compound was tested against P388 leukemia at % increase in life span (ILS) in mice at 15 mg/kg dosage; Not active at highest dose tested (% ILS<25); type: functional, organism-based; parameters: dose 15 mg/kg; conditions: Mus musculus
[16] = species: Rattus norvegicus; assay: Compound was tested for Cardiotoxicity by a neonatal rat heart myocyte assay.; type: functional; procedure, shortened: as §2
[17] = tested on: neonatal heart myocytes (Rattus norvegicus); assay: Cardio toxicity was measured.
[18] = tested on: B16; assay: Compound was tested against sc B16 melanoma at % tumor growth inhibition(TGI) in mice at 4 mg/kg dosage.; type: functional; conditions: Mus musculus, route subcutaneous, read-out: TGI
[19] = tested on: L1210; assay: Compound was tested against L1210 leukemia at % increase in life span (ILS) in mice at 5 mg/kg dosage.; type: functional; conditions: Mus musculus
Procedure, shortened: (§3)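 Male DBA/2J mice, 10 per group, inoculated ip on day 0 with 10^6 freshly harvested leukemia cells. Compound given ip in equal doses on days 1, 5 and 9; controls received saline ip on the same days. Highest dose set 10% below the acute LD10. %ILS = 100 × (treated − control)/control, using median life span per group; value reported at highest nontoxic dose.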

[20] = tested on: P388; assay: Compounds was tested against P388 leukemia at % increase in life span (ILS) in mice at 4.5 mg/kg dosage.; type: functional; conditions: Mus musculus; procedure, shortened: as §3
[21] = tested on: WiDr; assay: Compound was tested against WiDr colon carcinoma (resistant) in the sulforhodamine B assay.; type: functional, cell-based; conditions: Homo sapiens; procedure, shortened: as §1
[22] = tested on: B16; assay: Compound were tested against sc B16 melanoma at % tumor growth inhibition(TGI) in mice at 3 mg/kg dosage.; type: functional; conditions: Mus musculus, route subcutaneous, read-out: TGI
[23] = tested on: P388; assay: Compound was tested against P388 leukemia at % increase in life span (ILS) in mice at 3 mg/kg dosage.; type: functional; conditions: Mus musculus; procedure, shortened: as §3
[24] = tested on: WiDr; assay: Tested against WiDr colon carcinoma (resistant) in the sulforhodamine B assay.; type: functional, cell-based; conditions: Homo sapiens; procedure, shortened: as §1
[25] = tested on: A549; assay: Compound was tested against A549 lung carcinoma cell line in the sulforhodamine B assay.; type: functional, cell-based; conditions: Homo sapiens; procedure, shortened: as §1
[26] = tested on: WiDr; assay: Compound was tested against WiDr colon (sensitive) cell line in the sulforhodamine B assay.; type: functional, cell-based; conditions: Homo sapiens; procedure, shortened: as §1
[27] = tested on: WiDr; assay: Compound tested against WiDr colon carcinoma (resistant)cell line in the sulforhodamine B assay.; type: functional, cell-based; conditions: Homo sapiens; procedure, shortened: as §1
[28] = tested on: B16; assay: Compound was tested against sc B16 melanoma at % tumor growth inhibition(TGI) in mice at 3.2 mg/kg dosage.; type: functional; conditions: Mus musculus, route subcutaneous, read-out: TGI
[29] = tested on: L1210; assay: Compound was tested against L1210 leukemia at % increase in life span (ILS) in mice at 1.6 mg/kg dosage.; type: functional; conditions: Mus musculus; procedure, shortened: as §3
[30] = tested on: P388; assay: Compound was tested against P388 leukemia at % increase in life span (ILS) in mice at 1.6 mg/kg dosage.; type: functional; conditions: Mus musculus; procedure, shortened: as §3

| IC50 [1] [nM] | IC50 [2] [nM] | IC50 [3] [nM] | IC50 [4] [nM] | IC50 [5] [nM] | IC50 [7] [nM] | IC50 [9] [nM] | IC50 [13] [nM] | IC50 [14] [nM] | Compound | IC50 [6] [nM] | IC50 [8] [nM] | IC50 [10] [nM] | Toxicity ratio [12] | IC50 [24] [nM] | further results |
| --- | --- | --- | --- | --- | --- | --- | --- | --- | --- | --- | --- | --- | --- | --- | --- |
| 7 | 15 | 5.4 | 6.8 | 71 | 12 | 14 | 10.8 | 20 | CN(C)CCN1C(=O)c2cccc3c(N)c4ccccc4c(c23)C1=O | 80 | 1950 | 18 | 181 |  | IC50 [11]: 100 nM |
|  | 141 | 6.8 | 27 |  | 217 | 179 |  |  | Cc1ccc2c3c(c4ccccc4cc13)C(=O)N(CCN(C)C)C2=O |  |  |  | 8.1 |  | ILS [15]: inactive; IC50 [16]: 989 nM; IC50 [17]: 989 nM |
|  | 416 | 416 | 416 | 30 | 416 | 416 | 416 | 11 | CN(C)CCN1C(=O)c2ccc(I)c3cc4ccccc4c(c23)C1=O | 10 | 43700 |  | 105 |  | IC50 [25]: 10 nM; IC50 [26]: 65 nM; IC50 [27]: 620 nM |
| 4.2 | 20 | 0.37 | 0.52 | 12 | 8.7 | 14 | 9.7 | 10 | CSc1ccc2c3c(c4ccccc4cc13)C(=O)N(CCN(C)C)C2=O | 44 | 3000 | 12 | 310 | 64 |  |
| 91 | 156 | 117 | 109 | 180 | 130 | 143 | 134 | 150 | COc1c2ccccc2c2c3c(cccc13)C(=O)N(CCN(C)C)C2=O | 270 | 26000 | 180 | 194 | 260 |  |

| Compound | IC50 [1] [nM] | IC50 [2] [nM] | IC50 [3] [nM] | IC50 [4] [nM] | IC50 [5] [nM] | IC50 [7] [nM] | IC50 [9] [nM] | IC50 [13] [nM] | IC50 [14] [nM] | IC50 [6] [nM] | IC50 [8] [nM] | IC50 [10] [nM] | Toxicity ratio [12] | IC50 [24] [nM] | further results |
| --- | --- | --- | --- | --- | --- | --- | --- | --- | --- | --- | --- | --- | --- | --- | --- |
| COc1cccc2c1C(=O)c1c(O)c3c(c(O)c1C2=O)C[C@@](O)(C(=O)CO)C[C@@H]3O[C@H]1C[C@H](N)[C@H](O)[C@H](C)O1 [DOXORUBICIN] |  |  |  |  |  |  | 74 | 61 |  |  | 10200 | 53 |  |  | inhibition in vivo at 4 mg/kg [18]: 120%; ILS at 5 mg/kg [19]: 210%; ILS at 4.5 mg/kg [20]: 113%; IC50 [21]: 130 nM |
| CN(C)CCNc1ccc2c3c(c4ccccc4cc13)C(=O)N(CCN(C)C)C2=O | 0.43 | 11 | 0.04 | 0.04 | 14 | 63 | 37 | 25 | 1 | 1.9 | 4190 | 1.7 | 171 | 14 | inhibition in vivo at 3 mg/kg [22]: 66%; ILS at 3 mg/kg [23]: 44% |
| O=C1c2c(O)ccc(O)c2C(=O)c2c(NCCNCCO)ccc(NCCNCCO)c21 [MITOXANTRONE] | 3.1 |  | 9.7 |  | 72 |  | 27 | 21 | 8.7 | 41 | 7740 | 8.1 | 368 | 488 | inhibition in vivo at 3.2 mg/kg [28]: 130%; ILS at 1.6 mg/kg [29]: 150%; ILS at 1.6 mg/kg [30]: 200% |
